pIC50: −log10 of the molar value. Activity calls are given as the source filed them. The rule behind the calls is not given here.
Legend:
[1] = Cytotoxicity against human TZM-bl cells assessed as maximum non-cytotoxic concentration after 48 hrs by MTT assay; format: cell-based; conditions: read-out: MNCC
Summary of the method: (§1)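 Cells were seeded at 25,000/well in complete medium with compound at different concentrations, with untreated and DMSO controls, and incubated 48 h. MTT (5 mg/mL stock) was added for 4 h at 37 °C in the dark. Formazan was dissolved in isopropanol and A570 read. CC50 and highest non-cytotoxic concentration were derived from this assay.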

[2] = tested on: Human immunodeficiency virus 1; test: Antiviral activity against HIV1 NL4-3 infected in human TZM-bl cells assessed as reduction in viral replication at 100 nM measured at 48 hrs post-infection by steady-glo reporter gene assay relative to control; format: functional; conditions: Human immunodeficiency virus 1, NL4-3, TZM-bl
Summary of the method: (§2)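 TZM-bl cells (0.15×10^6/well) were infected with 0.5 MOI HIV-1 NL4-3 12 h after seeding and treated at the highest non-cytotoxic concentration, which was set by MTT assay. At 48 h post-infection, cells were lysed and mixed 1:1 with Steady-Glo substrate, and luminescence was read.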

[3] = Cytotoxicity against human CEM-GFP cells assessed as reduction in cell viability after 48 hrs by MTT assay; format: cell-based; summary of the method: as §1
[4] = tested on: Human immunodeficiency virus 1; test: Antiviral activity against HIV-1 NL4-3 infected in human CEM-GFP cells assessed as suppression of viral replication by measuring reduction in p24 level measured at 72 hrs post-infection by ELISA; format: functional, organism-based; conditions: Human immunodeficiency virus 1, NL4-3, CEM-GFP
Summary of the method: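 Cells were incubated with 0.5 MOI virus in the presence of polybrene at 37 °C for 4 h with intermittent mixing, then washed and plated in complete RPMI-1640. Compound added at different concentrations, with untreated and DMSO controls. PBMC were PHA-activated. Supernatant p24 measured by capture ELISA (A450) at 72 h. % inhibition calculated relative to untreated cells.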

[5] = tested on: Human immunodeficiency virus 1; test: Antiviral activity against HIV-1 NL4-3 infected in human TZM-bl cells assessed as reduction in viral replication at 1000 nM measured at 48 hrs post-infection by steady-glo reporter gene assay relative to control; format: functional; conditions: Human immunodeficiency virus 1, NL4-3, TZM-bl; summary of the method: as §2
[6] = Therapeutic index, ratio of CC50 for human CEM-GFP cells to IC50 for antiviral activity against HIV-1 NL4-3 infected in human CEM-GFP cells; format: toxicity, cell-based; conditions: read-out: Ratio CC50/IC50
Summary of the method: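 IC50 was determined from p24 ELISA 72 h after 0.5 MOI HIV-1 NL4-3 infection with compound at different concentrations. Therapeutic index = CC50/IC50.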

[7] = biological target: Human immunodeficiency virus type 1 reverse transcriptase (Human immunodeficiency virus 1) (UniProt Q72547); conditions: 500 nM
[8] = biological target: Protease (Human immunodeficiency virus 1) (UniProt Q9YQ12); test: Inhibition of HIV-1 protease at 500 nM using synthetic peptide as substrate after 15 mins by fluorimetric based assay
Summary of the method: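 Cell-free fluorometric protease kit. HIV-1 protease was diluted in reaction buffer and loaded at 10 nmol/well with or without compound. Indinavir served as positive control, with untreated and DMSO controls. Fluorescence (Ex/Em 330/450 nm) was read 15 min after addition. n = 3.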

Chain of Protease (Human immunodeficiency virus 1) (Q9YQ12 as listed by the source): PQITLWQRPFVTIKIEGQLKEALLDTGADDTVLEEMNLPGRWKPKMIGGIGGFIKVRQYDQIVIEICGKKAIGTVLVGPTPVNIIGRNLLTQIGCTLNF

Row | SMILES | MNTC at 48 h [1] [nM] | inhibition at 0.1 µM [2] [%] | CC50 at 48 h [3] [µM] | pIC50 [4] | inhibition at 1 µM [5] [%] | selectivity ratio [6] | also measured
1 | CCCNC(=O)Cc1cc(-c2ccccc2)on1 | 100 | 60.9 | – | – | – | – | –
2 | O=C(Cc1cc(-c2ccccc2)on1)Nc1ccccc1 | 1000 | – | 23 | 6.54 | 89.1 | 79.8 | –
3 | COc1ccc(NC(=O)Cc2cc(-c3ccccc3)on2)cc1 | 1000 | – | – | – | 59.6 | – | –
4 | Cc1ccc(NC(=O)Cc2cc(-c3cccs3)on2)cc1 | 100 | 56.9 | – | – | – | – | –
5 | Cc1cn([C@H]2C[C@H](N=[N+]=[N-])[C@@H](CO)O2)c(=O)[nH]c1=O [ZIDOVUDINE] | – | – | 13.9 | 7.89 | – | 1090 | –
6 | O=C(Cc1cc(-c2ccccc2)on1)Nc1ccccc1O | 1000 | – | 42.9 | 6.60 | 94.8 | 170 | –
7 | Cc1ccnc2c1NC(=O)c1cccnc1N2C1CC1 | – | – | – | – | – | – | inhibition [7]: Active
8 | Cc1cccc(NC(=O)Cc2cc(-c3ccccc3)on2)c1 | 100 | 33.3 | – | – | – | – | –
9 | CC(C)(C)NC(=O)[C@@H]1CN(Cc2cccnc2)CCN1C[C@@H](O)C[C@@H](Cc1ccccc1)C(=O)N[C@H]1c2ccccc2C[C@H]1O | – | – | – | – | – | – | inhibition [8]: Active
